The target in series [1] is T1, Free fatty acid receptor 1 (Homo sapiens, UniProt O14842). Nature of the series: Agonist activity at human FFA1 transfected in 1321N1 cells assessed as calcium mobilization by microplate assay. Format: functional, cell-based. Summed up: (§1)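 Calcium mobilization in hFFA1-expressing cells was measured as full concentration-response curves and reported as pEC50. Efficacy is % of the response to 10 μM of the reference agonist.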
In general terms: Calcium flux is commonly read through the fluorescence of an indicator in the cells.

Series [2] concerns the target T1, Free fatty acid receptor 1. Nature of the series: Agonist activity at human FFA1 transfected in 1321N1 cells assessed as calcium mobilization by microplate assay relative to 10 uM TUG-20. In kind it is functional, cell-based. Summed up: as §1
Series [3] has as its target T2, Peroxisome proliferator-activated receptor gamma (Homo sapiens) (UniProt P37231).
T2 sequence (whole entry): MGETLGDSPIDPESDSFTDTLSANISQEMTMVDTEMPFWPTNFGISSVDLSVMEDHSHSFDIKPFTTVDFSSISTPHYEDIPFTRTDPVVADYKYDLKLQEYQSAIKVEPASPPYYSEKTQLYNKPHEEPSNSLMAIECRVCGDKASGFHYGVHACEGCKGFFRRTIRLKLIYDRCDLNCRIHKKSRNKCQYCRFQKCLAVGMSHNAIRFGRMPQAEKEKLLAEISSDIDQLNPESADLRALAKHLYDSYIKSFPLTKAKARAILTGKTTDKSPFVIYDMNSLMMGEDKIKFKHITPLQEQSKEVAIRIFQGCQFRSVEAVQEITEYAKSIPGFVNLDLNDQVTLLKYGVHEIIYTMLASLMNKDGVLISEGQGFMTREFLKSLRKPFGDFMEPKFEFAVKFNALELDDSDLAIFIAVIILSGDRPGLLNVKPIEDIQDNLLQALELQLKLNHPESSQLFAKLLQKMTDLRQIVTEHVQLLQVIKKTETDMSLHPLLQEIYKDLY
Nature of the series: Transactivation of human PPARgamma ligand binding domain transfected in mouse embryo fibroblasts at 100 uM after 18 hrs analyzed by photinus and renilla luciferase activity by luminometry relative to 1 uM rosiglitazone.

In series [4] the target is T1, Free fatty acid receptor 1. Kind of series: Agonist activity at human FFA1 transfected in 1321N1 cells under serum-free condition after 1 hr by dose response curve/dynamic mass redistribution optical biosensor assay. In kind it is functional, cell-based. Summed up: (§2)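 hFFA1-transfected 1321N1 cells were exposed to a range of agonist concentrations. Label-free dynamic mass redistribution was tracked over time as the resonant wavelength shift (pm), a read-out of receptor activation. pEC50 was taken from concentration-response curves of this signal.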

The target of series [5] is T1, Free fatty acid receptor 1. Kind of series: Agonist activity at human FFA1 transfected in 1321N1 cells under serum-free condition up to 1 hr by dynamic mass redistribution optical biosensor assay. Format: functional, cell-based. In a few lines: as §2
Series [6] concerns the target T2, Peroxisome proliferator-activated receptor gamma (Homo sapiens). Nature of the series: Transactivation of human PPARgamma ligand binding domain transfected in mouse embryo fibroblasts assessed as renilla luciferase activity at 1 uM after 18 hrs by luminometry relative to 1 uM rosiglitazone.
The species entered for series [7] is Homo sapiens. Nature of the series: Selectivity for human FFA1 over human PPARgamma.
Series [8] is described as follows: Induction of 12 mM glucose-stimulated insulin secretion in rat INS-1E cells at 10 uM after 1 hr by radioimmunoassay. Format: functional.
For series [9], the system named is INS-1E. Kind of series: Induction of 2.8 mM glucose-stimulated insulin secretion in rat INS-1E cells at 10 uM after 1 hr by radioimmunoassay. Format: functional, cell-based.
In series [10] the target is Free fatty acid receptor 2 (Homo sapiens) (UniProt O15552). Nature of the series: Agonist activity at human GPR43 in HEK293 cells.
Series [11] addresses Free fatty acid receptor 3 (Homo sapiens) (UniProt O14843). Kind of series: Agonist activity at human GPR41 in HEK293 cells.
Series [12] deals with T1, Free fatty acid receptor 1. Kind of series: Agonist activity at human FFA1 transfected in 1321N1 cells assessed as calcium mobilization by microplate assay in presence of 0.05 % bovine serum albumin. Format: functional, cell-based. In a few lines:
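Calcium-response assay at hFFA1, with 0.05% BSA added to the assay because the compound dissolves poorly.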

Series [13] concerns the target T1, Free fatty acid receptor 1. Kind of series: Agonist activity at human FFA1 transfected in 1321N1 cells assessed as calcium mobilization by microplate assay in presence of 0.5 % bovine serum albumin. In kind it is functional, cell-based.
Series [14] addresses T1, Free fatty acid receptor 1. Kind of series: Agonist activity at human FFA1 transfected in 1321N1 cells assessed as calcium mobilization by microplate assay relative to linoleic acid. In kind it is functional, cell-based.
Series [15] concerns the target T2, Peroxisome proliferator-activated receptor gamma (Homo sapiens). Kind of series: Transactivation of human PPARgamma ligand binding domain transfected in mouse embryo fibroblasts assessed as renilla luciferase activity at 10 uM by luminometry relative to 1 uM rosiglitazone.
Series [16] in a line: Cytotoxicity in mouse embryo fibroblasts at 100 uM. The conditions noted are these: fibroblast. In kind it is cell-based.

The text below walks through data of ChEMBL document CHEMBL1773039, “Structure-Activity Study of Dihydrocinnamic Acids and Discovery of the Potent FFA1 (GPR40) Agonist TUG-469” (ACS Med Chem Lett, 2010).

The structures appear in SMILES notation. The source made the active and inactive calls. The calls are words filed in the database; no cut-off is given here.

Free fatty acid receptor 2 (Homo sapiens), sequence (O15552 whole entry, looked up): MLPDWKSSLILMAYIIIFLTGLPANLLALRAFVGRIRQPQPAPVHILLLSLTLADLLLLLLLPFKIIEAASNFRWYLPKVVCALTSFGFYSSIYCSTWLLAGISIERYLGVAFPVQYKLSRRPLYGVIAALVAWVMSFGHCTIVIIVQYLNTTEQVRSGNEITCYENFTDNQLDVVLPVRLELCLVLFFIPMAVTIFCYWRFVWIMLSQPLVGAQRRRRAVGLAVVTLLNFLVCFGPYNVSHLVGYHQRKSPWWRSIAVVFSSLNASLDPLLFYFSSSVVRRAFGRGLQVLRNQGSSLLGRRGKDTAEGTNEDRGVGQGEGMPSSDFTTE
T1 sequence (O14842 whole entry): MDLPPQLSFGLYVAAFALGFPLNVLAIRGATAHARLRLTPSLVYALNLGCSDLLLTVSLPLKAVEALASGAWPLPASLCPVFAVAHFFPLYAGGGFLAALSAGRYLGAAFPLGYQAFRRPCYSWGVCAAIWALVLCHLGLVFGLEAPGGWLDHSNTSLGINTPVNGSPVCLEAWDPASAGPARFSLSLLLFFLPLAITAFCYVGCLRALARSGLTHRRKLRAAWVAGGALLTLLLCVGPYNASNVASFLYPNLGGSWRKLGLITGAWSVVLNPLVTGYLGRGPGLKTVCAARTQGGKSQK
Free fatty acid receptor 3 (Homo sapiens), sequence (O14843 whole entry, looked up): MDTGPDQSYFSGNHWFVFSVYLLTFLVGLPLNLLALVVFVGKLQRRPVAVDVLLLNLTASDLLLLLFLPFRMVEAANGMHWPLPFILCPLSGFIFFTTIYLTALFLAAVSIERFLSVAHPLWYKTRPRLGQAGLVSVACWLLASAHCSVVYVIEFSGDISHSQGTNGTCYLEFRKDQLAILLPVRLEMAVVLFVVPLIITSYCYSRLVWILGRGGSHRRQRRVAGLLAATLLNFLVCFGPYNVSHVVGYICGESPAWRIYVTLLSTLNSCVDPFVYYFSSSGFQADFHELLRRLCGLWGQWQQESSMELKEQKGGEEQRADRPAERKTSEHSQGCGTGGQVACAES

As for `O=C(O)CCc1ccc(NCc2cccc(Oc3ccccc3)c2)cc1` [GW9508], the concentration for a half-maximal effect (EC50) – broadly, the concentration that produces a half-maximal response – in series [1] is 28.8 nM; in [4], 87.1 nM. Moreover, the Efficacy in [2] worked out at 103%. Moreover, the Activity in [3] stood at 54%.

Take `Cc1ccccc1-c1cccc(CNc2ccc(CCC(=O)O)cc2)c1`: in [5], the outcome was Active. In series [2], the Efficacy was 114%. Also, the figures for the Activity in series [3] and in series [8] were 86% and 55%, respectively. The result in series [6], in series [9], in series [10] and in series [11] was inactive. For the same compound, the fold change (FC) in [7] is over 100.

For the compound `Cc1ccccc1-c1cccc(COc2ccc(CCC(=O)O)cc2)c1`, the concentration for a half-maximal effect (EC50) in series [1] was 50.1 nM; in [12] it was 81.3 nM; in series [13] it was 562 nM; in series [4], 263 nM. The Efficacy in [2] stood at 112%. This compound yielded an Activity in series [3] of 37%. The result in [6], in series [10] and in [11] was inactive. In series [7], this compound came in with a fold change (FC) of over 100.

Consider `O=C(O)CCc1ccc(CNc2ccccc2)cc1`, for which the EC50 in series [1] is 21400 nM. Further, the Efficacy in series [2] turned out to be 101%. In addition, the result in series [3], in series [6], in [10] and in [11] was inactive. The same compound had a fold change (FC) in [7] of over 100.

As to `O=C(O)CCc1ccc(OCc2ccccc2)cc1` [BENZYLOXYPHENYLPROPANOIC ACID], the EC50 was 457 nM in [1] and 832 nM in series [4]. Besides, the Activity is 7% in series [3] and 123% in series [14]. Besides, the outcome in series [6], in series [10] and in series [11] was inactive.

Turning to `Cc1ccc(-c2cccc(CNc3ccc(CCC(=O)O)cc3)c2)cc1`, the EC50 in series [1] is 126 nM. In addition, the Efficacy in series [2] worked out at 92%. The Activity in series [3] amounted to 31%. The result in series [6], in series [10] and in [11] was inactive. In series [7], this compound came in with a fold change (FC) of over 100.

For `O=C(O)CCc1ccc(NCc2ccccc2-c2ccccc2)cc1`, the EC50 in series [1] was 1070 nM. In [2], the Efficacy is 97%. The result in series [6], in [10] and in series [11] was inactive. In series [7], this compound returned a fold change (FC) of over 100. Also, the Activity is 15% in series [15] and “Toxic” in series [16].
